Test results: ChEMBL document CHEMBL1155882, “Selective nucleoside triphosphate diphosphohydrolase-2 (NTPDase2) inhibitors: nucleotide mimetics derived from uridine-5'-carboxamide” (J Med Chem, 2008)
pIC50, pKi: −log10 of the molar value. Calls of active or inactive are those of the source. The rule behind the calls is not given here.

Columns and labels:
P2Y purinoceptor 2 = P2Y purinoceptor 2 (Homo sapiens, UniProt P41231); test: Antagonist activity at human P2Y2 receptor expressed in human 1321N1 cells assessed as inhibition of UTP-induced intracellular calcium mobilization by FLUOstar plate reader; format: functional, cell-based
Sequence of P2Y purinoceptor 2 (P41231 whole entry): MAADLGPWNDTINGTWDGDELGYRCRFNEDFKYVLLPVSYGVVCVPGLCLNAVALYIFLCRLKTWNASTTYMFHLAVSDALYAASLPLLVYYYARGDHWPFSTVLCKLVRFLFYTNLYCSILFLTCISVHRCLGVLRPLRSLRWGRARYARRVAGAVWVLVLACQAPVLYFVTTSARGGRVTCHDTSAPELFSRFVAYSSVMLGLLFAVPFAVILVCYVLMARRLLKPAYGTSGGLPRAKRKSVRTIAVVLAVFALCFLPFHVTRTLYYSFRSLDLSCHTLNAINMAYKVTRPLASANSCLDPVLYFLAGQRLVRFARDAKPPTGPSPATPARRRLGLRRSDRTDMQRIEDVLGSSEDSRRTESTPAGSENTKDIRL
Procedure, shortened: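 Fura-2 AM-loaded astrocytoma cells expressing human P2Y2 receptor. Compound is tested at 0.1, 0.3, 1, 3, 10, 30 and 100 μM. The read-out is inhibition of UTP-induced intracellular calcium mobilization.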

P2Y purinoceptor 4 [1] = biological target: T1, P2Y purinoceptor 4 (Homo sapiens, UniProt P51582); test: Antagonist activity at human P2Y4 receptor expressed in human 1321N1 cells assessed as inhibition of UTP-induced intracellular calcium mobilization by FLUOstar plate reader; format: functional, cell-based
T1 sequence (P51582 whole entry): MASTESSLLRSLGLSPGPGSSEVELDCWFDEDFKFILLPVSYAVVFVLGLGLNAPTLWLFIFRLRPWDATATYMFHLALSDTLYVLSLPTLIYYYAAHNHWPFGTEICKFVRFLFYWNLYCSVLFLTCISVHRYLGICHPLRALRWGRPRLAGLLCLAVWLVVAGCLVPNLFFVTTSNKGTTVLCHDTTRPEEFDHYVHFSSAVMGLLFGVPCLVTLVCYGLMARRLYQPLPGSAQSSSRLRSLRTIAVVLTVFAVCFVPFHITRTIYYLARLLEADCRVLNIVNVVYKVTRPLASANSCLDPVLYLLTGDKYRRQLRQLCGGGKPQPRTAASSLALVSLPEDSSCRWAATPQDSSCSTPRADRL

P2Y purinoceptor 6 = P2Y purinoceptor 6 (Rattus norvegicus, UniProt Q63371); test: Antagonist activity at rat P2Y6 receptor expressed in human 1321N1 cells assessed as inhibition of UDP-induced intracellular calcium mobilization by NOVOstar plate reader
Sequence of P2Y purinoceptor 6 (Q63371 whole entry): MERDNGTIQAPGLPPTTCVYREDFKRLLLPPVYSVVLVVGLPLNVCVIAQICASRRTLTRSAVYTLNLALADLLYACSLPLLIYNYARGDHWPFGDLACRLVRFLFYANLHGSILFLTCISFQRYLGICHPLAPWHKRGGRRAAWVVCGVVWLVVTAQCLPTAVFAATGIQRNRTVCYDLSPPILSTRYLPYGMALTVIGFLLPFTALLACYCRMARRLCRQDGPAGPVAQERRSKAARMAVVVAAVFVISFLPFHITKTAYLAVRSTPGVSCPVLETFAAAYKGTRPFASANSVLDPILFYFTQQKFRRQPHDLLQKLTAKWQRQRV

[2] = biological target: T2, Ectonucleoside triphosphate diphosphohydrolase 8 (Homo sapiens, UniProt Q5MY95); test: Inhibition of human NTPDase 8 expressed in COS7 cells; format: cell-based, COS-7
T2 sequence (Q5MY95 whole entry): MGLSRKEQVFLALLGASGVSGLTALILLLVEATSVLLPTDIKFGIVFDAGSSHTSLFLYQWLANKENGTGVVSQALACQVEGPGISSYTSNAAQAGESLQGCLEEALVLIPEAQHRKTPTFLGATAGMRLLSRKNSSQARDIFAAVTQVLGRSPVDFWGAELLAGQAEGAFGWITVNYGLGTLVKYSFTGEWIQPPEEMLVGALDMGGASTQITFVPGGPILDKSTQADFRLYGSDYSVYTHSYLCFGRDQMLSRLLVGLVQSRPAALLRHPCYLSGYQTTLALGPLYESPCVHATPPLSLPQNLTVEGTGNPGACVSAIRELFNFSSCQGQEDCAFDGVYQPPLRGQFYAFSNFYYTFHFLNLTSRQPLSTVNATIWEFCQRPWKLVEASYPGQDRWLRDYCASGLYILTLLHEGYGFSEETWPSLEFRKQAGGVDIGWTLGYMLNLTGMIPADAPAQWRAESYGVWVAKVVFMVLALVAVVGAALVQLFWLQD
Procedure, shortened: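 NTPDase2 membranes come from stably transfected HEK 293 cells; NTPDase3 and NTPDase8 are transiently expressed in COS-7 cells as crude protein extracts. Buffer is 140 mM NaCl, 5 mM KCl, 1 mM MgCl2, 2 mM CaCl2, 10 mM HEPES pH 7.4, with 400 μM ATP, 37 °C, 10 min, stopped at 99 °C. Products are read by capillary electrophoresis (UV 210 nm, UMP internal standard).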

[3] = Inhibition of rat NTPDase 3
P2Y purinoceptor 4 [4] = biological target: T1, P2Y purinoceptor 4; test: Antagonist activity at human P2Y4 receptor expressed in human 1321N1 cells assessed as inhibition of UTP-induced intracellular calcium mobilization at 100 uM by FLUOstar plate reader; format: functional, cell-based
Procedure, shortened: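 Human 1321N1 astrocytoma cells express human P2Y2 or P2Y4, or rat P2Y6. Cells are loaded with Fura-2 AM and preincubated with compound at 100 μM. Inhibition of agonist-induced intracellular calcium release is read as Fura-2 fluorescence. The agonist is UTP for P2Y2 and P2Y4, and UDP for P2Y6.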

[5] = biological target: P2Y purinoceptor 6 (Rattus norvegicus) (UniProt Q63371); test: Antagonist activity at rat P2Y6 receptor expressed in human 1321N1 cells assessed as inhibition of UDP-induced intracellular calcium mobilization by NOVOstar plate reader

Compound	pIC50 (P2Y purinoceptor 2)	pIC50 (P2Y purinoceptor 4 [1])	pIC50 (P2Y purinoceptor 6)	pKi [2]	pKi [3]	Activity (P2Y purinoceptor 4 [4])	pIC50 [5]
Nc1c(S(=O)(=O)O)cc(Nc2ccc(Nc3nc(Cl)nc(Nc4cccc(S(=O)(=O)O)c4)n3)c(S(=O)(=O)O)c2)c2c1C(=O)c1ccccc1C2=O [RB 2]	4.92	5.24	5.36	< 4.00			
Cc1ccc(C(=O)Nc2ccc(S(=O)(=O)O)c3cc(S(=O)(=O)O)cc(S(=O)(=O)O)c23)cc1NC(=O)c1cccc(NC(=O)Nc2cccc(C(=O)Nc3cc(C(=O)Nc4ccc(S(=O)(=O)O)c5cc(S(=O)(=O)O)cc(S(=O)(=O)O)c45)ccc3C)c2)c1 [SURAMIN]	4.30			< 4.00	4.90	inactive	4.57
